Results as given in ChEMBL document CHEMBL1150307, “Design, synthesis and evaluation of novel sulfonyl pyrrolidine derivatives as matrix metalloproteinase inhibitors” (Bioorg Med Chem, 2008).

What follows are compounds tested against 72 kDa type IV collagenase (Homo sapiens, UniProt P08253) (assay: Inhibition of MMP2).
Procedure, shortened: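 Run in borate buffer (50 mM, pH 8.5) with succinylated gelatin as substrate. Enzyme and inhibitor were preincubated 30 min at 37 °C, then substrate was added for 60 min at 37 °C. Picrylsulfonic acid (0.03%) was added for 20 min at room temperature. Absorbance was read at 450 nm, and % inhibition was calculated against uninhibited and blank wells.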

72 kDa type IV collagenase, sequence (P08253 whole entry): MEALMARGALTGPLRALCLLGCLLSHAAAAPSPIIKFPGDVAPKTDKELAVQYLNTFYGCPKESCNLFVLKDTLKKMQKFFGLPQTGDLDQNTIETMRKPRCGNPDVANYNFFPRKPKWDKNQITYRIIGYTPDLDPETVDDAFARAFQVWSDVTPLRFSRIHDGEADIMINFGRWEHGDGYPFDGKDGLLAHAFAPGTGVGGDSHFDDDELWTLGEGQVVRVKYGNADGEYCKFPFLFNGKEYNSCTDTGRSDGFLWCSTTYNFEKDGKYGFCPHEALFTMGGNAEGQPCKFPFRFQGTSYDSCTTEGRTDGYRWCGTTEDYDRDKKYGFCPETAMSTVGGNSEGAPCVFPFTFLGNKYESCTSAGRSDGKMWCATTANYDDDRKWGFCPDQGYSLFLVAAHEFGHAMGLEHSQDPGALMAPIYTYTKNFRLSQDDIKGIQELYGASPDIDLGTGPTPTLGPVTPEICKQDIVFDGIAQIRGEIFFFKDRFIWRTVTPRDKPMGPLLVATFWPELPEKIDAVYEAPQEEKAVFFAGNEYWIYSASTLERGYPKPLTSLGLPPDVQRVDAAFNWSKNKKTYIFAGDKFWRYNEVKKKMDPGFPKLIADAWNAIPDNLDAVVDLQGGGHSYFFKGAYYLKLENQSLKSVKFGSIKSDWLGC

Row | SMILES | IC50 [nM]
1 | O=C(NO)[C@@H]1CC2(CN1S(=O)(=O)c1ccccc1)OCCO2 | 8
2 | COC(=O)[C@@H]1CC(=O)CN1S(=O)(=O)c1ccccc1 | 2000
3 | O=C(NO)[C@@H]1CC2(CN1S(=O)(=O)c1ccccc1)OCCCO2 | 11
4 | COC(=O)[C@@H]1C[C@@H](O)CN1S(C)(=O)=O (relative stereo) | 7100
5 | COC(=O)[C@@H]1CC(=O)CN1S(C)(=O)=O | 9500
6 | COC(=O)[C@@H]1C[C@@H](O)CN1S(=O)(=O)c1ccccc1 (relative stereo) | 800
7 | COc1ccc(/C=C/C(=O)N2C[C@@H](NC(=O)c3cccnc3)C[C@H]2C(=O)NO)cc1OC | 9
8 | O=C(NO)[C@@H]1CC2(CN1S(=O)(=O)c1ccccc1)OCCCCO2 | 12
9 | COC(=O)[C@@H]1C[C@@H](O)CN1S(=O)(=O)c1ccc(C)cc1 (relative stereo) | 100
10 | COC(=O)[C@@H]1CC(=O)CN1S(=O)(=O)c1ccc(C)cc1 | 400

Second part, the compound after the results:

Row | IC50 [nM] | SMILES
11 | 3 | Cc1ccc(S(=O)(=O)N2CC3(C[C@H]2C(=O)NO)OCCO3)cc1
12 | 300 | COC(=O)[C@@H]1CC2(CN1S(=O)(=O)c1ccc(C)cc1)OCCCCO2
13 | 8 | Cc1ccc(S(=O)(=O)N2CC3(C[C@H]2C(=O)NO)OCCCCO3)cc1
14 | 100 | COC(=O)[C@@H]1CC2(CN1S(=O)(=O)c1ccc(C)cc1)OCCO2
15 | 6 | Cc1ccc(S(=O)(=O)N2CC3(C[C@H]2C(=O)NO)OCCCO3)cc1
16 | 200 | COC(=O)[C@@H]1CC2(CN1S(=O)(=O)c1ccccc1)OCCO2
17 | 1100 | COC(=O)[C@@H]1CC2(CN1S(=O)(=O)c1ccccc1)OCCCO2
18 | 200 | COC(=O)[C@@H]1CC2(CN1S(=O)(=O)c1ccc(C)cc1)OCCCO2
19 | 1500 | COC(=O)[C@@H]1CC2(CN1S(=O)(=O)c1ccccc1)OCCCCO2

What follows are compounds tested against Aminopeptidase N (Homo sapiens, UniProt P15144) (assay: Inhibition of aminopeptidase N).
Procedure, shortened: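 Enzyme and inhibitor were preincubated in sodium phosphate buffer (50 mM, pH 7.2) for 30 min at 37 °C. L-leucine p-nitroanilide was then added and incubated a further 60 min at 37 °C. Absorbance at 405 nm was used to calculate inhibition rates.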

Aminopeptidase N, sequence (P15144 whole entry): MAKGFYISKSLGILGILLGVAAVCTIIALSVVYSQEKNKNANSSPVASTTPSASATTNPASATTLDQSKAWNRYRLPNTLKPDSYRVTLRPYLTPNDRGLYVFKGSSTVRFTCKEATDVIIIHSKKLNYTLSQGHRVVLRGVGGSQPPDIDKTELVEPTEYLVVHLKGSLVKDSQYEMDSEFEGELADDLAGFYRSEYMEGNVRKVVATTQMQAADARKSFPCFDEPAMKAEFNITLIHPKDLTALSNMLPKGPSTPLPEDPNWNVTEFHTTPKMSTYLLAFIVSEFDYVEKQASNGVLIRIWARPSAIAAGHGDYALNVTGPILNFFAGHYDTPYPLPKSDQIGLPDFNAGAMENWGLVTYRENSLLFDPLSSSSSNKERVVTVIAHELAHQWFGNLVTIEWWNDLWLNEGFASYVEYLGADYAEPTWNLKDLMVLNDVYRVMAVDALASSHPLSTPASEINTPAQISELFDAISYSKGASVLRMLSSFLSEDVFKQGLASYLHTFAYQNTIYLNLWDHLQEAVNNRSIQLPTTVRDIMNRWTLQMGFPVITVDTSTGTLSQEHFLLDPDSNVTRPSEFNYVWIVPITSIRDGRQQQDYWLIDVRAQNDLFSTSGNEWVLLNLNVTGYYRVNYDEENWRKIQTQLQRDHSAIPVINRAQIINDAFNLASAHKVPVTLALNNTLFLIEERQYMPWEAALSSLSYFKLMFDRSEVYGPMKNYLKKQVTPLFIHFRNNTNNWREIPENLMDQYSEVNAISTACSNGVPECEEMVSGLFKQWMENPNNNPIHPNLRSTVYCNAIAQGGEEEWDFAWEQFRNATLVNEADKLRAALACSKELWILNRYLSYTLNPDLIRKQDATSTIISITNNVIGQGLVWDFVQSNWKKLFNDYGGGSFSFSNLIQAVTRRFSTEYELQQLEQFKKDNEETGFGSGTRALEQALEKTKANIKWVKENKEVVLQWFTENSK

Row | SMILES | IC50 [µM]
20 | O=C(NO)[C@@H]1CC2(CN1S(=O)(=O)c1ccccc1)OCCO2 | 57.8
21 | COC(=O)[C@@H]1CC(=O)CN1S(=O)(=O)c1ccccc1 | 75.8
22 | O=C(NO)[C@@H]1CC2(CN1S(=O)(=O)c1ccccc1)OCCCO2 | 82.7
23 | COC(=O)[C@@H]1C[C@@H](O)CN1S(C)(=O)=O (relative stereo) | 41.6
24 | COC(=O)[C@@H]1CC(=O)CN1S(C)(=O)=O | 92.6
25 | COC(=O)[C@@H]1C[C@@H](O)CN1S(=O)(=O)c1ccccc1 (relative stereo) | 53.8
26 | COc1ccc(/C=C/C(=O)N2C[C@@H](NC(=O)c3cccnc3)C[C@H]2C(=O)NO)cc1OC | 142
27 | O=C(NO)[C@@H]1CC2(CN1S(=O)(=O)c1ccccc1)OCCCCO2 | 107
28 | COC(=O)[C@@H]1C[C@@H](O)CN1S(=O)(=O)c1ccc(C)cc1 (relative stereo) | 38.4
29 | COC(=O)[C@@H]1CC(=O)CN1S(=O)(=O)c1ccc(C)cc1 | 54.9

Second part, the compound after the results:

Row | IC50 [µM] | SMILES
30 | 48.5 | Cc1ccc(S(=O)(=O)N2CC3(C[C@H]2C(=O)NO)OCCO3)cc1
31 | 124 | COC(=O)[C@@H]1CC2(CN1S(=O)(=O)c1ccc(C)cc1)OCCCCO2
32 | 73.2 | Cc1ccc(S(=O)(=O)N2CC3(C[C@H]2C(=O)NO)OCCCCO3)cc1
33 | 156 | COC(=O)[C@@H]1CC2(CN1S(=O)(=O)c1ccc(C)cc1)OCCO2
34 | 61.8 | Cc1ccc(S(=O)(=O)N2CC3(C[C@H]2C(=O)NO)OCCCO3)cc1
35 | 151 | COC(=O)[C@@H]1CC2(CN1S(=O)(=O)c1ccccc1)OCCO2
36 | 168 | COC(=O)[C@@H]1CC2(CN1S(=O)(=O)c1ccccc1)OCCCO2
37 | 174 | COC(=O)[C@@H]1CC2(CN1S(=O)(=O)c1ccc(C)cc1)OCCCO2
38 | 135 | COC(=O)[C@@H]1CC2(CN1S(=O)(=O)c1ccccc1)OCCCCO2
